Assay results taken from ChEMBL document CHEMBL1914339, “Design, synthesis and biological evaluation of pyridine acyl sulfonamide derivatives as novel COX-2 inhibitors” (Bioorg Med Chem, 2011).
Active and inactive are the calls of the source. The rule behind the calls is not given here.

Experiments:
MCF7 = assay: Antiproliferative activity against human MCF7 cells after 48 hrs by MTT colorimetric assay; type: functional, cell-based; settings: MCF7, 48 h
Procedure, shortened: (§1)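 Cells seeded at 2 × 10⁴ cells/ml and grown 24 h, then exposed in exponential growth to final compound concentrations of 0.1 to 100 for 48 h. Survival read by MTT (0.5 mg/mL in DMEM, 4 h) with absorbance at 570 nm. Three replicate wells per concentration; each assay run at least three times.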

B16-F10 = assay: Antiproliferative activity against mouse B16F10 cells after 48 hrs by MTT colorimetric assay; type: functional, cell-based; settings: B16-F10, 48 h; procedure, shortened: as §1
RAW264.7 [1] = assay: Antiinflammatory activity in mouse RAW264.7 cells assessed as inhibition of LPS-induced PGE2 production; type: functional, cell-based
HepG2 = assay: Antiproliferative activity against human HepG2 cells after 48 hrs by MTT colorimetric assay; type: functional, cell-based; settings: HepG2, 48 h; procedure, shortened: as §1
[2] = molecular target: Prostaglandin G/H synthase 2 (Mus musculus) (UniProt Q05769)
[3] = molecular target: Prostaglandin G/H synthase 1 (Mus musculus) (UniProt P22437)
RAW264.7 [4] = assay: Inhibition of LPS-induced COX2 expression in mouse RAW264.7 cells at 0.75 to 1.5 uM treated 15 mins before LPS challenge measured after 18 hrs by Western blotting; type: functional, cell-based
Procedure, shortened: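 RAW 264.7 cells (5 × 10⁵) were plated for 24 h, then pretreated with compound for 15 min before LPS stimulation for 18 h. Cells were lysed in lysis buffer and COX-2 protein was detected by Western immunoblot.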

Prostaglandin G/H synthase 2 (Mus musculus), sequence (Q05769 whole entry, looked up): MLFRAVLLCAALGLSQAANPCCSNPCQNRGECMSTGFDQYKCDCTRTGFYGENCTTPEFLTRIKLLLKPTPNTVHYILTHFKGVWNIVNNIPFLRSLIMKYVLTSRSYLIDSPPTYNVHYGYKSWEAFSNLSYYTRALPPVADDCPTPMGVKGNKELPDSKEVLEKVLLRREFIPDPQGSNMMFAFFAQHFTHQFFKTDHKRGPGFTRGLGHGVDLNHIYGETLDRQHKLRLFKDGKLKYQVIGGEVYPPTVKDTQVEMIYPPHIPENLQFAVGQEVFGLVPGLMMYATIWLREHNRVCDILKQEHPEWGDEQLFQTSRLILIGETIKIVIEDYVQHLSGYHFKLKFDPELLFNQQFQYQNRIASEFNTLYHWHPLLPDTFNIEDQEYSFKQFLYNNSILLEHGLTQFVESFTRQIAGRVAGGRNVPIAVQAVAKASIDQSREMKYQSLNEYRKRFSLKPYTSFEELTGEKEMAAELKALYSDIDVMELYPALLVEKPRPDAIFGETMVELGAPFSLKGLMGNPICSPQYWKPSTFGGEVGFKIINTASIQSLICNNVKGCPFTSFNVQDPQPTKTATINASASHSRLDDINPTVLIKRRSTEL
Prostaglandin G/H synthase 1 (Mus musculus), sequence (P22437 whole entry, looked up): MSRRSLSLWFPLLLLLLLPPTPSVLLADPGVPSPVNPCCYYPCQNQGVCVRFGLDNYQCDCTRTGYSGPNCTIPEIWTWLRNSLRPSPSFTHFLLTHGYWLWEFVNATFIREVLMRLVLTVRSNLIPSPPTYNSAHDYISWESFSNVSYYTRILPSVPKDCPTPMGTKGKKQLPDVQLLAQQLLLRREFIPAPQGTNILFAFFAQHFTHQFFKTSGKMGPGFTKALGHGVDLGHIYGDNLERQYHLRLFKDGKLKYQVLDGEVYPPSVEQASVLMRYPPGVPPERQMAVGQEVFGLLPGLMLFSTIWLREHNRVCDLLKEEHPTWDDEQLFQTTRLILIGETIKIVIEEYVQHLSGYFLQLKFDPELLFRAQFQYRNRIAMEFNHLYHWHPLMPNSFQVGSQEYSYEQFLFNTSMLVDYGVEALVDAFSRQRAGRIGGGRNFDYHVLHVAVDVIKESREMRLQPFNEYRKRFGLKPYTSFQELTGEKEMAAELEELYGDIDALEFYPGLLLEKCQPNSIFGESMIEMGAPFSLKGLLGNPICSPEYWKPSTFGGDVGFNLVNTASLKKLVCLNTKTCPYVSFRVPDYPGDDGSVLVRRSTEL

| IC50 (MCF7) [µM] | IC50 (B16-F10) [µM] | IC50 (RAW264.7 [1]) [µM] | IC50 (HepG2) [µM] | IC50 [2] [µM] | IC50 [3] [µM] | SMILES | inhibition (RAW264.7 [4]) |
| --- | --- | --- | --- | --- | --- | --- | --- |
| 4.2 | 6.2 | 0.87 | 3.8 | 1.9 | 41.5 | O=C(NS(=O)(=O)c1ccc(Cl)cc1)c1cccc(C(=O)NS(=O)(=O)c2ccc(Cl)cc2)n1 |  |
| 11.5 | 14.5 | 9.5 | 10.4 | 15.8 | > 50 | O=C(NS(=O)(=O)c1ccccc1)c1cccnc1 |  |
| 6.2 | 12.2 | 2.1 | 4.2 | 5.6 | 39.8 | Cc1ccc(S(=O)(=O)NC(=O)c2cccc(C(=O)NS(=O)(=O)c3ccc(C)cc3)n2)cc1 |  |
| 8.3 | 9.7 | 2.8 | 6.7 | 4.9 | 40.5 | O=C(NS(=O)(=O)c1ccc(Br)cc1)c1cccnc1 |  |
| 4.1 | 7.2 | 1.2 | 3.3 | 2.8 | 42.5 | O=C(NS(=O)(=O)c1ccc(Br)cc1)c1cncc(C(=O)NS(=O)(=O)c2ccc(Br)cc2)c1 |  |
| 13.9 | 13.8 | 9.2 | 12.4 | 12.1 | > 50 | O=C(NS(=O)(=O)c1ccc(F)cc1)c1ccncc1 |  |
| 10.6 | 11.3 | 2.6 | 9.2 | 7.9 | 36.9 | O=C(NS(=O)(=O)c1ccccc1)c1cncc(C(=O)NS(=O)(=O)c2ccccc2)c1 |  |
| 10.6 | 13.8 | 8.6 | 9 | 11.7 | > 50 | O=C(NS(=O)(=O)c1ccc(F)cc1)c1cccnc1 |  |
| 11 | 10.9 | 3.3 | 8.5 | 6.3 | 43.8 | O=C(NS(=O)(=O)c1ccc(F)cc1)c1ccccn1 |  |
| 7.9 | 8.8 | 1.9 | 6.2 | 5.6 | 40.2 | O=C(NS(=O)(=O)c1ccc(F)cc1)c1cncc(C(=O)NS(=O)(=O)c2ccc(F)cc2)c1 |  |
| 1.8 | 2.8 | 0.15 | 1.2 | 0.8 | 35.6 | O=C(NS(=O)(=O)c1ccc(Br)cc1)c1cccc(C(=O)NS(=O)(=O)c2ccc(Br)cc2)n1 | Active |
| 4.6 | 10 | 1.1 | 3.7 | 2.6 | 40.3 | O=C(NS(=O)(=O)c1ccc(F)cc1)c1cccc(C(=O)NS(=O)(=O)c2ccc(F)cc2)n1 |  |
| 9.8 | 9.4 | 2.8 | 8.1 | 6 | 39.7 | O=C(NS(=O)(=O)c1ccc(Cl)cc1)c1ccccn1 |  |
| 11.8 | 16.7 | 5.9 | 12.1 | 8 | > 50 | Cc1ccc(S(=O)(=O)NC(=O)c2ccccn2)cc1 |  |
| 10.6 | 14.2 | 4.5 | 9.9 | 8.8 | > 50 | O=C(NS(=O)(=O)c1ccccc1)c1ccccn1 |  |
| 15.5 | 18.5 | 8.8 | 12.3 | 18.2 | > 50 | Cc1ccc(S(=O)(=O)NC(=O)c2cccnc2)cc1 |  |
| 14.1 | 16.2 | 9.8 | 20.2 | 19.4 | > 50 | Cc1ccc(S(=O)(=O)NC(=O)c2ccncc2)cc1 |  |
| 10.1 | 11.9 | 3.2 | 8.6 | 6.6 | 35.8 | O=C(NS(=O)(=O)c1ccc(Cl)cc1)c1cccnc1 |  |
| 6.8 | 8.5 | 1.9 | 5 | 3.6 | > 50 | O=C(NS(=O)(=O)c1ccc(Br)cc1)c1ccccn1 |  |
| 10.1 | 12.4 | 8.9 | 7.9 | 12.6 | 41.2 | O=C(NS(=O)(=O)c1ccc(Cl)cc1)c1ccncc1 |  |
| 40.8 | 85.6 | 0.1 | 95.5 |  |  | Cc1ccc(-c2cc(C(F)(F)F)nn2-c2ccc(S(N)(=O)=O)cc2)cc1 [CELECOXIB] |  |
| 10.8 | 9.2 | 2.2 | 10 | 8.5 | > 50 | Cc1ccc(S(=O)(=O)NC(=O)c2cncc(C(=O)NS(=O)(=O)c3ccc(C)cc3)c2)cc1 |  |
| 8.7 | 8.8 | 5.5 | 6.3 | 7.8 | 38 | O=C(NS(=O)(=O)c1ccc(Br)cc1)c1ccncc1 |  |
| 9.3 | 10.7 | 1.6 | 5.3 | 3.7 | 35.8 | O=C(NS(=O)(=O)c1ccccc1)c1cccc(C(=O)NS(=O)(=O)c2ccccc2)n1 |  |
